This is a sample that favours compounds with a hit; in the whole collection about 2.1% have one here.
RanGTP-Imp inh – disruptors of Ran-importin-beta complex formation – biochemical, FRET, CFP-Ran, YFP-importin-beta, homogeneous, primary screen. AID 2216. cell-free CFP-Ran/YFP-importin-beta FRET ratio. 300,000 tested, 1.1% active. inhibition, % (no concentration beside the values);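 active = more than half of the replicate wells show a fall in the fluorescence ratio signal beyond about 16%, limit read from the data, passing the limit was not always enough; inconclusive = exactly half of the replicate wells pass the set limit; inactive = fewer than half of replicates pass the limit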;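 note: 0% = DMSO wells and 100% = Ran loaded with GDP instead of GTP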
Pemphigus Ab inh – human desmoglein-3 autoantibody binding inhibition. P32926. DSG3-coupled beads, scFv-anti-DSG3-GFP binding, flow cytometry; stronger effect = lower value. binding (percent of control), % at 10 µM. 310,000 tested, 0.48% active;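 active = binding more than 3 SD below its plate's average and above zero; inconclusive = below that plate limit but binding exactly zero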;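 note: hits lower antibody fragment binding to DSG3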
pCIP destab – compounds decreasing mouse p/CIP protein stability | AID 1984 | Q05BA5 | decrease of EGFP signal, % at 10 µM | 290,000 tested, 0.01% active | F442A p/CIP-EGFP cells, EGFP fluorescence, 16 h;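 active = EGFP signal decrease of at least 30% at 10 µM or well 3 SD below plate mean, unless failing retest; inactive = the rest, including hits failing retest or dose response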
Hck Nef HTS – inhibitors of human Hck kinase activated by Nef. inhibition, % at 20 µM. 220,000 tested, 0.68% active. AID 463187. Recombinant Hck-YEEI plus Nef, Z-Lyte FRET kinase assay. P08631;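 active = Hck-Nef kinase inhibition above about 50%, limit read from the data; inactive = inhibition below that limit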;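 note: 0% = DMSO with Hck plus Nef and 100% = Hck alone without Nef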
Target sequence (P08631 whole entry, looked up): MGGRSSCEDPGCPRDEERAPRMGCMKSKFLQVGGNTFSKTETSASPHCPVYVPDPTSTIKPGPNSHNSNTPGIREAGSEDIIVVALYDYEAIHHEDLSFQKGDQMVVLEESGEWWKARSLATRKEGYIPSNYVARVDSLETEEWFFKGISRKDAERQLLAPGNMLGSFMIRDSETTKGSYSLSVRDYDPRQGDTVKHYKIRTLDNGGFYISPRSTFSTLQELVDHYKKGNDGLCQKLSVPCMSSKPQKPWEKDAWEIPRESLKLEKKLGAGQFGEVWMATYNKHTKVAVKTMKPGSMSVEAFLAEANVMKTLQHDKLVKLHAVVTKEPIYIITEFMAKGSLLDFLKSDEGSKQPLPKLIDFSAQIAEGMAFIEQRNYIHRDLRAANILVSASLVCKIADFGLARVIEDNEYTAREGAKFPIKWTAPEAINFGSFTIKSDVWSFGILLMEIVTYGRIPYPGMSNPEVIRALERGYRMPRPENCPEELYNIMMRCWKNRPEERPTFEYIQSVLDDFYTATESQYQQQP
Runt-CBFb FRET – inhibitors of human RUNX1 Runt domain binding to CBFb; Q01196+Q13951; Cerulean-Runt/Venus-CBFb FRET ratio 530/480, 1 h; inhibition, % at 20 µM; 220,000 tested, 0.46% active;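 active = inhibition over about 50% at 20 µM in the single-dose screen, limit read from the data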;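 note: 0% = DMSO wells and 100% = excess unlabeled CBFb competitor control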
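Measured by: fluorescence energy transfer, 422 nm excitation, 530/480 nm emission; test system: Cerulean-tagged RUNX1 Runt domain (FRET donor) fusion protein; buffer or medium: Tris pH 7.5 buffer with BSA; compound: one dose, 20 µM compound, 1% DMSO; times: two 1 h room-temperature incubations shielded from light; benchmarks: unlabeled CBFb 5 µM, positive control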
Runt-SMMHC FRET – blocks binding of human RUNX1 Runt domain to CBFb-SMMHC. Cerulean-Runt/Venus-CBFb-SMMHC FRET ratio 530/480, 1 h. inhibition, % at 20 µM. 220,000 tested, 0.74% active;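 active = mean inhibition across duplicate retests at 20 µM reaching about 50%, limit read from the data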;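 note: 0% = DMSO wells and 100% = wells with excess untagged CBFb-SMMHC; inhibitors lower the FRET ratio by blocking Runt binding to CBFb-SMMHC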
Active calls of the source: *; ? = inconclusive; / = not tested or not shown.

SMILES	RanGTP-Imp inh	Pemphigus Ab inh	pCIP destab	Hck Nef HTS	Runt-CBFb FRET	Runt-SMMHC FRET
N=c1oc2cc(O)ccc2cc1C(=O)Nc1ccccn1	/	/	-7	115*	20	87*
Cc1ccc2nc(Nc3ccc4[nH]c(=O)[nH]c4c3)c(-n3nc(C)cc3C)nc2c1	40*	97	-5	2	-12	-15
Cn1cc(/C=N\O)nc2c(=O)n(-c3ccccc3)c(=O)nc1-2	33*	108	-10	30	84*	95*
CC1(C)CC(=O)C2=C(C1)OC1=C(C(=O)CC(C)(C)C1)C2c1ccc(O)cc1O	93*	100	0	0	6	42
O=C1c2ccccc2C(=O)N1Cc1nn2c(-c3ccc(Cl)cc3)nnc2s1	3	59*	-3	/	-4	-1
S=C(Nc1ccc(N2CCOCC2)cc1)Nc1ccc2nc(-c3ccco3)c(-c3ccco3)nc2c1	20*	84	0	1	-95	-388
Nc1ccccc1-c1nc2ccccc2[nH]c1=O	-1	105	-57	/	/	/
CCN(CC)CCCNC(=O)CCn1nc(-c2ccccc2)ccc1=O	-2	?	-2	/	/	/
Cc1ccc(C2c3sc(=O)[nH]c3SC3C4CC(C5C(=O)N(C(C)C(=O)O)C(=O)C45)C23)cc1 (configuration not stated)	58*	102	-13	5	27	4
O=C(O)c1cc2c(ccc3ccccc32)oc1=O	0	96	2	-15	12	11
S=C(NCCCN1CCOCC1)NC1CCCC1	/	84	-1	-53	-2	2
N#CC1=C(N)N2C(=C(C#N)C1c1cccc(Br)c1)Nc1ccccc12 (configuration not stated)	28*	85	-26	4	20	64*
COc1ccc(NS(=O)(=O)c2cccc(C(=O)NCC(c3cccs3)N3CCOCC3)c2)cc1 (configuration not stated)	/	100	/	/	/	/
N#C/C(=C\c1c(Oc2ccccc2F)nc2ccccn2c1=O)C(=O)NC1CCS(=O)(=O)C1 (configuration not stated)	128*	/	2	/	/	/
Cc1cccn2c(=O)c3cc(C(=O)NCC4CCCO4)c(=N)n(CCN4CCOCC4)c3nc12 (configuration not stated)	106*	79	5	12	125*	79*
CC(=O)/C(=N\Nc1ccc(C)cc1)Sc1nncn1C	4	99	-2	-3	5	1
CC(C)Cc1cc(C(=O)Nc2cc(Cl)ccc2Cl)no1	-8	-39*	-6	22	-4	2
CC(C)(C)c1ccc(C(CC(=O)O)NC(=O)Cc2ccccc2)cc1 (configuration not stated)	0	96	8	/	/	/
COc1ccc(C(=O)N/N=C/c2sc3ccccc3c2O)cc1	8	101	-15	4	18	71
Cn1c(C(=O)NC2CCCCC2)cc2c(=O)n3ccccc3nc21	3	103	-5	/	/	/
CCCCN1C(=O)C(=O)c2cc(Cl)ccc21	/	99	/	/	/	/
COc1ccc(S(=O)(=O)N2CCCCC2)cc1C(=O)N1CCCCCC1	-3	112	6	/	/	/
CCN(CC)C(=S)Nc1cc(C(=O)OC)ccc1C(=O)OC	38*	94	4	4	20	32
O=C(CCN1C(=O)/C(=C/c2ccc(Cl)cc2)SC1=S)Nc1cccc(C(=O)O)c1	1	99	-19	/	/	/
O=S(=O)(c1cc(-c2nnc(-c3ccc(Br)cc3)o2)ccc1Br)N1CCCCCC1	1	74*	5	7	1	-1
SMILES	RanGTP-Imp inh	Pemphigus Ab inh	pCIP destab	Hck Nef HTS	Runt-CBFb FRET	Runt-SMMHC FRET
COc1ccccc1C(=O)N1C(CC(=O)Nc2ccc(C)c(C)c2)C(=O)NC2CCCCC21 (configuration not stated)	0	104	-3	/	/	/
Cc1ccc2nc(C)cc(N3CCOCC3)c2c1	3	100	-1	1	2	-3
Nc1nc(Cl)cc(Oc2ccc([N+](=O)[O-])cc2)n1	0	55*	0	/	/	/
Fc1cccc(CSc2nc3ncccc3[nH]2)c1	-1	80	-18	0	-2	3
Nc1c2ccccc2nc2ccccc12	175*	103	-3	93*	10	82*
O=[N+]([O-])c1cccc(S(=O)(=O)NCCCn2ccnc2)c1	-1	97	-2	/	/	/
CC(=O)Nc1ccc(-c2cc(-c3ccccc3)nc(-c3ccccc3)n2)cc1	6	-15*	-12	4	0	-4
Cc1cccc(-c2cc(C(=O)Nc3c(C)n(C)n(-c4ccccc4)c3=O)c3ccccc3n2)c1	0	101	-8	/	/	/
Cc1c(Cl)cccc1Nc1ncccc1C(=O)OCC(O)CO (configuration not stated)	19*	/	-8	17	2	-4
CC1C2=C(CC(C)(C)CC2=O)NC2=C1C(=O)CC(C)(C)C2	136*	100	3	39	21	86*
COc1ccc2nc3c(cc2c1)c(NC(=O)c1cccs1)nn3CC(C)C	116*	111	-8	41	62*	63*
O=c1[nH]c2ccccc2nc1-c1c[nH]c2ccccc12	48*	94	4	/	/	/
N#C/C(=C\c1cn(CC(=O)O)c2ccccc12)C(=O)NCc1ccccc1	5	118	-7	/	/	/
CC(C)(O)c1[nH]c2cc(F)ccc2c1C(C)(C)O	?	101	19	/	/	/
Cc1cc(C(=O)CCC(=O)NC(C)c2ccc(S(N)(=O)=O)cc2)c(C)s1 (configuration not stated)	3	89	/	/	/	/
CCOC(=O)C1=CN(C)C=C(C(=O)OCC)C1c1ccsc1	53*	100	-8	47	122*	99*

Screening data (PubChem BioAssay)
